These results are taken from ChEMBL document CHEMBL1138853, “Synthesis and antituberculosis activity of a novel series of optically active 6-nitro-2,3-dihydroimidazo[2,1-b]oxazoles” (2006).

≈ marks a conversion by molar mass, not a printed value.

Test [1] has as its system Mycobacterium tuberculosis. Nature of the test: Antituberculosis activity against INH resistant Mycobacterium tuberculosis H37Rv. The class given is functional. In outline: (§1)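 Agar dilution on 7H11 plates with drug-susceptible and drug-resistant M. tuberculosis H37Rv strains grown in Middlebrook 7H9 broth. Frozen stocks (-80 °C) diluted to about 10⁶ CFU/mL and spotted with a multipoint inoculator onto drug-containing plates. Drugs dissolved in DMSO and serially diluted 2-fold in DMSO. Read-out: MIC.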

Test [2] deals with Mycobacterium tuberculosis. Description: Antituberculosis activity against rifampicin resistant Mycobacterium tuberculosis H37Rv. Format: functional. In outline: as §1

As usually defined, the MIC is the lowest concentration found to suppress growth. A higher MIC goes with weaker potency. For the molecule `C[C@]1(COc2ccc(N3CCC(Oc4ccc(C(F)(F)F)cc4)CC3)cc2)Cn2cc([N+](=O)[O-])nc2O1`, the figures for the MIC in test [1] and in test [2] were 0.012 µg/mL (≈ 0.0231 µM) and 0.006 µg/mL (≈ 0.0116 µM), respectively.
For `Cc1ccc(OC2CCN(c3ccc(OC[C@@]4(C)Cn5cc([N+](=O)[O-])nc5O4)cc3)CC2)cc1` the same measures were 0.39 µg/mL (≈ 0.84 µM) and 0.39 µg/mL (≈ 0.84 µM).
For `C[C@]1(COc2ccc(N3CCC(Oc4ccccc4)CC3)cc2)Cn2cc([N+](=O)[O-])nc2O1` the same measures were 0.39 µg/mL (≈ 0.866 µM) and 0.2 µg/mL (≈ 0.444 µM).
For `COc1ccc(OC2CCN(c3ccc(OC[C@@]4(C)Cn5cc([N+](=O)[O-])nc5O4)cc3)CC2)cc1` the same measures were 0.39 µg/mL (≈ 0.812 µM) and 0.2 µg/mL (≈ 0.416 µM).
For `C[C@]1(COc2ccc(N3CCC(Oc4ccccc4OC(F)(F)F)CC3)cc2)Cn2cc([N+](=O)[O-])nc2O1`, the figures for the MIC in test [1] and in test [2] were 0.39 µg/mL (≈ 0.73 µM) and 0.2 µg/mL (≈ 0.374 µM), respectively.
For `C[C@]1(COc2ccc(OC(F)(F)F)cc2)Cn2cc([N+](=O)[O-])nc2O1` the same measures were 0.39 µg/mL (≈ 1.09 µM) and 0.2 µg/mL (≈ 0.557 µM).
`C[C@]1(COc2ccc(N3CCCCC3)cc2)Cn2cc([N+](=O)[O-])nc2O1`: the MIC in test [1] and in test [2] was 0.39 µg/mL (≈ 1.09 µM) each time.
Consider `Cc1ccc(OC[C@@]2(C)Cn3cc([N+](=O)[O-])nc3O2)cc1`, for which the MIC in test [1] worked out at 0.024 µg/mL (≈ 0.083 µM); in test [2], 0.012 µg/mL (≈ 0.0415 µM).
For `C[C@]1(COc2ccc(C(F)(F)F)cc2)Cn2cc([N+](=O)[O-])nc2O1` the same measures were 0.2 µg/mL (≈ 0.583 µM) and 0.1 µg/mL (≈ 0.291 µM).
For `C[C@]1(COc2ccccc2)Cn2cc([N+](=O)[O-])nc2O1` the same measures were 0.05 µg/mL (≈ 0.182 µM) and 0.05 µg/mL (≈ 0.182 µM).
For the molecule `C[C@]1(COc2ccc(N3CCSCC3)cc2)Cn2cc([N+](=O)[O-])nc2O1`, the MIC in test [1] stood at 0.39 µg/mL (≈ 1.04 µM); in test [2], 0.2 µg/mL (≈ 0.531 µM).
In the case of `COc1ccc(OC[C@@]2(C)Cn3cc([N+](=O)[O-])nc3O2)cc1`, the MIC was 0.1 µg/mL (≈ 0.328 µM) in test [1] and 0.05 µg/mL (≈ 0.164 µM) in test [2].
On to `C[C@]1(COc2ccc(N3CCOCC3)cc2)Cn2cc([N+](=O)[O-])nc2O1`, for which the MIC in test [1] was found to be 0.78 µg/mL (≈ 2.16 µM); in test [2], 0.39 µg/mL (≈ 1.08 µM).
For `C[C@]1(COc2ccc(N3CCC(Oc4cccc(OC(F)(F)F)c4)CC3)cc2)Cn2cc([N+](=O)[O-])nc2O1` the same measures were 0.024 µg/mL (≈ 0.0449 µM) and 0.024 µg/mL (≈ 0.0449 µM).
Take `C[C@]1(COc2ccc(N3CCC(Oc4ccc(F)cc4)CC3)cc2)Cn2cc([N+](=O)[O-])nc2O1`: the figures for the MIC in test [1] and in test [2] were 0.39 µg/mL (≈ 0.832 µM) and 0.2 µg/mL (≈ 0.427 µM), respectively.
For `C[C@]1(COc2ccc(N3CCC(Oc4ccc(Cl)cc4)CC3)cc2)Cn2cc([N+](=O)[O-])nc2O1` the same measures were 0.05 µg/mL (≈ 0.103 µM) and 0.024 µg/mL (≈ 0.0495 µM).
For the molecule `C[C@]1(COc2ccc(Cl)cc2)Cn2cc([N+](=O)[O-])nc2O1`, the minimum inhibitory concentration (MIC) was 0.012 µg/mL (≈ 0.0387 µM) in test [1] and 0.006 µg/mL (≈ 0.0194 µM) in test [2].
For `C[C@]1(COc2ccc(N3CCC(Oc4ccc(OC(F)(F)F)cc4)CC3)cc2)Cn2cc([N+](=O)[O-])nc2O1` [DELAMANID] the same measures were 0.006 µg/mL (≈ 0.0112 µM) and 0.006 µg/mL (≈ 0.0112 µM).
For `C[C@]1(COc2ccc(N3CC[S+]([O-])CC3)cc2)Cn2cc([N+](=O)[O-])nc2O1` the same measures were 6.25 µg/mL (≈ 15.9 µM) and 6.25 µg/mL (≈ 15.9 µM).
